bCat KO growth – beta-catenin-lacking colon tumor cell growth suppression; viability, % at 10 µM; 1.5% of 140,000 active; HCT116 beta-catenin knockout viability, CellTiter-Glo, 60 h; active compounds read low;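 active = viability at or under a set limit, the compound median less 4 SD, cut at about 6% in these data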;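 also: 0% = Hyamine 1622 control at 20 µM and 100% = untreated cell control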
Calb biofilm kill – kills Candida albicans biofilms; 0.14% of 85,000 active; inhibition, % at 6 µM; C. albicans biofilm + clotrimazole, Alamar Blue;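 active = inhibition above 20%; inactive = inhibition below 20%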;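 also: preformed 24 hr biofilms exposed to compound for 48 hr; 0% = biofilm without compound and 100% = blank killed by clotrimazole plus chlorhexidine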
Lung fibro prol – blocks proliferation of human lung fibroblasts. 1.1% of 85,000 active. LL 47 human lung fibroblast viability, ATP luminescence; active compounds read low. viability, % at 10 µM;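 active = viability at or below 50% in the single dose screen; inactive = viability above 50%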;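 also: compound exposure lasted 72 h before the ATP readout; 100% = median luminescence of untreated cell-only wells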
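test system = LL 47 human lung fibroblasts | amount = 1,150 fibroblasts seeded per well | medium = 15% FBS in IMEM | times = overnight cell rest, 72 h compound treatment at 37 °C | measured by = CellTiter-Glo luminescence measuring cellular ATP | read-out = viability percentage against median untreated-cell control | benchmarks = cell-only wells, no compound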
HUVEC prolif 384 – inhibitors of human endothelial cell proliferation; HUVEC proliferation, CellTiter-Glo luminescence, 72 h; active compounds read low; viability, % at 10 µM (by protocol); 1.1% of 86,000 active;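 active = viability at or below 30%; inactive = viability above 30%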;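 also: 100% = median luminescence of DMSO-only cell control wells on each plate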
HCT116 PTEN-null – growth suppressors of cells with PTEN tumor suppressor deletion; HCT116 PTEN-null viability, CellTiter-Glo, 60 h; active compounds read low; viability, % at 10 µM; 1.2% of 140,000 active;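 active = viability at or below a set limit, 4 SD under the median of all tested compounds, cut at about 3.7% in these data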;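 also: PTEN knockout HCT116 line with beta catenin targeted HCT116 as companion control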
H69AR growth 86K – blocks growth of human H69AR lung tumor cells. H69AR lung tumor viability, ATP luminescence, 72 h; active compounds read low. viability, % at 10 µM. 6% of 85,000 active. AID 598;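 active = viability at or below 40%; inactive = viability above 40%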;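 also: multidrug resistant small cell line overexpressing MRP-1 efflux transporter; 100% = mean luminescence of untreated control wells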
* = called active by the depositor; nt = not tested or not shown. The full list was thinned out, with hits kept by preference.

SMILES	bCat KO growth	Calb biofilm kill	Lung fibro prol	HUVEC prolif 384	HCT116 PTEN-null	H69AR growth 86K
O=C(CN1CCN(S(=O)(=O)c2ccc(Br)cc2)CC1)Nc1ccc(F)cc1	79	0	99	92	75	1.6*
O=c1c2ccccc2nc(SCc2nnc(-c3ccccc3)o2)n1-c1ccccc1	nt	5	92	91	nt	86
Fc1ccc(/C=C2\CCCC3=C2Nc2ncnn2C3c2ccc(F)cc2)cc1 (stereo not given)	2.0*	4	56	37	1.8*	22*
Cc1cc(C(=O)O)c(CSCc2cc(C(=O)O)oc2C)o1	87	1	100	92	88	95
COc1cc(OC)c(C#N)c(S(=O)(=O)Cc2ccccc2)c1	97	-1	92	95	93	77
CCOC(=O)c1c(NC(=O)CN2CCCCC2)sc2c1CCCC2O (stereo not given)	70	1	92	73	76	20*
O=C(Nc1cc(S(=O)(=O)N2CCOCC2)ccc1Cl)C(=O)c1c(-c2ccccc2)cc2ccccn12	104	3	105	105	99	102
CSc1ccc2c(c1)N(CCC1CCCCN1C)c1ccccc1S2 (stereo not given)	1.2*	nt	nt	nt	1.4*	nt
COc1cc(NC(=O)CN2CCN(S(=O)(=O)c3ccc(C(C)C)cc3)CC2)cc(OC)c1	64	nt	nt	nt	68	nt
COc1ccc(-c2c3c(=O)n(C)c(=O)n(C)c3cn2C2CCCCC2)cc1	37	8	84	86	51	20*
O=C(C1CCC(CNS(=O)(=O)c2cccc3nsnc23)CC1)N1CC=C(c2ccccc2)CC1 (stereo not given)	62	11	105	80	72	39*
CCN(CC)Cc1c(CC(C)C)oc(C)c1C(=O)O	96	6	102	101	102	116
c1ccc2sc(Sc3ncnc4sccc34)nc2c1	4.2*	nt	nt	nt	4	nt
S=c1[nH]nc(C2CCCCC2)n1/N=C/C(Cl)=C\c1ccccc1	12	nt	nt	nt	9	nt
S=c1[nH]ncn1/N=C/c1ccccn1	90	nt	nt	nt	100	nt
COc1ccc(CCC(=O)N2CCCSC2=Nc2ccc(C(C)=O)cc2)cc1	92	nt	nt	nt	85	nt
COc1ccc(N2C(=O)C(Cl)=C(N3CCN(Cc4ccccc4)CC3)C2=O)cc1	100	6	90	86	97	85
COc1ccc(C(=O)N2CCN(c3cccc(Cl)c3)CC2)c(OC)c1	31	7	91	57	29	15*
CN(C)c1ccc(NC(=O)Cn2cc3c(n2)CCCC3)cc1	51	19	87	80	76	43
Cc1cccc(N2CCN(C(=O)c3ccc4nc(-c5ccco5)c(-c5ccco5)nc4c3)CC2C)c1 (stereo not given)	8	5	87	23*	10	54
CCOC(=O)C1CCCN(C(=O)c2cc3c(-c4cccc(OC)c4)nn(C)c3s2)C1 (stereo not given)	33	7	95	73	35	22*
CC(C)C(=O)c1cn(CC(=O)N2CCCc3ccccc32)c2ccccc12	87	-3	96	77	86	36*
Clc1ccc(-c2ccc(-c3nn4c(-c5ccco5)nnc4s3)o2)cc1	nt	6	89	83	nt	26*
Cc1ccccc1CNc1nc(N)n(-c2ccccc2)n1	108	20*	104	105	101	93
O=C(Oc1c(CN2CCOCC2)cc(Cl)c2cccnc12)c1ccc(F)cc1	5.0*	9	4.5*	77	1.9*	88
SMILES	bCat KO growth	Calb biofilm kill	Lung fibro prol	HUVEC prolif 384	HCT116 PTEN-null	H69AR growth 86K
COc1ccc(OC)c(NC(=O)CSc2nnc(C3CCCCC3)n2-c2ccccc2)c1	96	9	92	86	85	45
O=C(CSc1nc(-c2ccco2)cc(C(F)(F)F)n1)Nc1ccccc1C(F)(F)F	57	6	69	63	55	26*
Nc1ccc(Sc2nnnn2-c2ccccc2)c(Cl)c1	95	5	100	100	103	99
COc1ccc(-c2nnc(SCC#CCO)o2)cc1OC	97	0	97	102	111	31*
O=C(CCS(=O)(=O)c1ccccc1)Nc1nc2c(s1)COc1ccccc1-2	3.1*	9	50*	58	1.8*	2.0*
O=C(CCSc1ccc(Cl)cc1)N1CCN(c2ncccn2)CC1	94	-1	45*	100	95	101
Cc1cccc(Nc2nc(N)c([N+](=O)[O-])c(N3CCN(C)CC3)n2)c1	76	nt	nt	nt	67	nt
Cn1c(=O)c2c(SCc3cccc(C(F)(F)F)c3)nc(-c3ccco3)nc2n(C)c1=O	20	8	48*	20*	14	101
O=C(CN1C(=O)CCC1=O)Nc1ccc(Br)cc1	91	-5	102	88	95	40*
O=C(O)CC(=O)Nc1cc(Cl)ccc1O	89	3	106	106	105	100
COc1ccc(-c2cc(C(=O)O)c3c(C)nn(-c4ccccn4)c3n2)cc1	83	4	103	97	99	93
O=C(Nc1c(C(=O)c2ccccc2)oc2ccccc12)c1cc(-c2ccccc2O)n[nH]1	1.9*	nt	nt	nt	1.8*	nt
COc1ccc(OC)c(CCNC(=O)Cn2sc3nc(C)cc(C)c3c2=O)c1	1.9*	0	31*	77	1.9*	0.0*
CN1CC(=O)NC1=NC(=O)c1ccc(Cl)c(S(=O)(=O)N2CCCCCC2)c1	76	6	84	89	64	12*
CC(C)c1ccc(/C=N/NC(=O)C(=O)NCCCN2CCOCC2)cc1	101	nt	nt	nt	94	nt
CCCN(CCC)CCNC(=O)c1cc2c(=O)n(C)c3ccccc3c2n1C	81	4	83	83	89	76
CCOC(=O)c1c(-c2ccccc2Cl)csc1NC(=O)CSc1nc(C)cc(=O)[nH]1	90	nt	nt	nt	94	nt
COc1ccc(/C=N/NC(=O)CCc2n[nH]c(=O)[nH]c2=O)cc1OC	101	nt	nt	nt	104	nt
Cc1ccc(Cc2c(C)nc3nc(SCC(=O)NCc4ccco4)nn3c2C)cc1	13	nt	nt	nt	14	nt
Cc1cc(C)nc(NC(=O)c2ccc(Cl)c(Cl)c2)n1	97	3	104	100	103	107
O=[N+]([O-])c1ccc(C2Oc3ccccc3C3CC(c4ccccc4)=NN32)s1 (stereo not given)	3.3*	nt	nt	nt	2.1*	nt
c1ccc(-c2nc(NCCCn3ccnc3)c3oc4ccccc4c3n2)cc1	25	7	88	54	26	18*
CCOC(=O)CC(=O)CSc1nc2c(cc1C#N)CCC2	24	5	101	76	36	35*
O=C(CSc1cccc(C(F)(F)F)c1)Nc1cc(S(=O)(=O)N2CCCC2)ccc1Cl	63	nt	nt	nt	63	nt
C=CCn1c(SCC(=O)Nc2ccccc2C)nc2sc(C)c(C)c2c1=O	84	1	93	83	99	31*
CCCn1c(N)c(C(=S)NC(=O)C2CC2)c(=O)n(C)c1=O	93	nt	nt	nt	88	nt
O=c1c2c3n(c(=S)nc2[nH]n1-c1ccccc1)CCCCC3	101	-3	104	99	104	109
